The term EC50 denotes the concentration needed to bring the measured effect to its halfway point.

The source made the active and inactive calls. The calls are words filed in the database; no cut-off is given here.

Data set [1] deals with HEK293. As to the kind of experiment: Binding affinity to human GFP-tagged NPC1L1 L1072T/L1168I mutant expressed in HEK293 cells assessed as localization to endoplasmic reticulum and plasma membrane at 10 uM after 24 hrs by fluorescence microscopic analysis. The class given is cell-based. The procedure, abridged: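 HEK293 cells stably expressing NPC1L1-GFP mutant from a CMV promoter, kept under G418 (0.4 mg/mL). Seeded at 6,000 cells/well on poly-lysine-coated glass in DMEM with 1% FBS. Dosed next day in 0.1% DMSO final for 24 h, then fixed in 3.7% formaldehyde and imaged at ×100. Each cell in 25 images scored ER 0 to PM 1; mean reported as % plasma membrane localization.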

Data set [2] concerns the target T1, NPC intracellular cholesterol transporter 1 (Homo sapiens) (UniProt O15118).
T1 sequence (whole entry): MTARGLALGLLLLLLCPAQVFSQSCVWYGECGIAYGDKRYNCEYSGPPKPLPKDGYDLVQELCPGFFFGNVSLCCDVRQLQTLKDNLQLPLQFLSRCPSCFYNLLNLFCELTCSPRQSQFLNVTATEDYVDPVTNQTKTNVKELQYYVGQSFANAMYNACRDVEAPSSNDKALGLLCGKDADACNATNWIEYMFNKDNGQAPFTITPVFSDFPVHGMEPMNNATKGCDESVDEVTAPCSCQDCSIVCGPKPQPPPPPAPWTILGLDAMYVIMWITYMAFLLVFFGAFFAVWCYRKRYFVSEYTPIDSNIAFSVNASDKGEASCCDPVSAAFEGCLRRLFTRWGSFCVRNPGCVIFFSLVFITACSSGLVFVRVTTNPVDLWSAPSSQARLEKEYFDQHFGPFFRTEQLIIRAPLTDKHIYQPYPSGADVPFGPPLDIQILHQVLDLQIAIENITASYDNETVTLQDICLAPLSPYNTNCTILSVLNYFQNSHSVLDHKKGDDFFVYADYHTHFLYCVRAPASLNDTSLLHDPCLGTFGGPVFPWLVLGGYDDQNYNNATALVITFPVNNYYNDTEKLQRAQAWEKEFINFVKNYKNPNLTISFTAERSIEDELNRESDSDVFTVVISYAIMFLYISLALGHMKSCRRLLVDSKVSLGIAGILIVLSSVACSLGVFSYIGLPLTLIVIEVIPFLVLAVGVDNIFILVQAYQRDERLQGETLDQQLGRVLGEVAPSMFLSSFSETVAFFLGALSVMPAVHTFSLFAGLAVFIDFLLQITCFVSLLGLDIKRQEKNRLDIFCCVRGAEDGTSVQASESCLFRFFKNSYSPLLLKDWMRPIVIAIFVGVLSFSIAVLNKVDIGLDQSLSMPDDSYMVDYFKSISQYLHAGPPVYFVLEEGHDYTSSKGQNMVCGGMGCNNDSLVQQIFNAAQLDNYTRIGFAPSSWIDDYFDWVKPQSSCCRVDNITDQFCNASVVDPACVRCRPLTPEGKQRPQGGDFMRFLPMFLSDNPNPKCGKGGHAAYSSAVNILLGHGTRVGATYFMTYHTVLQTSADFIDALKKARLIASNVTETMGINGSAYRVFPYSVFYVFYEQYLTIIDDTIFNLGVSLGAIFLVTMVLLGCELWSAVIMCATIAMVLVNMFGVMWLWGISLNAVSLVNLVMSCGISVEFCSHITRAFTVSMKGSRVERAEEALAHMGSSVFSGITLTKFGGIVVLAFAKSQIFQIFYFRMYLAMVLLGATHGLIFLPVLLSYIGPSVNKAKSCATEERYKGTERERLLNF
The data set is described as follows: Binding affinity to NPC1 (unknown origin).

A short description of data set [3]: Binding affinity to human GFP-tagged NPC1L1 L1072T/L1168I mutant expressed in HEK293 cells assessed as localization to endoplasmic reticulum and plasma membrane after 24 hrs by fluorescence microscopic analysis. The class given is cell-based. In short, it runs like this: (§1)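 HEK293 cells stably expressing the GFP-tagged construct (G418 0.4 mg/mL) were seeded at 6,000 cells/well in DMEM with 1% FBS on poly-lysine-coated glass. On day 2 they were treated for 24 h, final DMSO 0.1%. Cells were fixed in 3.7% formaldehyde and imaged at ×100. Across 25 images, cells were scored ER 0 to PM 1 and averaged as % plasma membrane localization. EC50 was taken from this score.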

A short description of data set [4]: Binding affinity to human GFP-tagged NTD-deleted NPC1L1 L1072T/L1168I mutant expressed in HEK293 cells assessed as localization to plasma membrane after 24 hrs by fluorescence microscopic analysis. The class given is cell-based. In short, it runs like this: as §1
For data set [5], the system named is HEK293. As to the kind of experiment: Cytotoxicity against HEK293 cells transfected with human GFP-tagged NPC1L1 L1072T/L1168I mutant. The class given is cell-based.
Data set [6] deals with HEK293. The data set is described as follows: Binding affinity to human GFP-tagged NPC1L1 L1072T/L1168I mutant expressed in HEK293 cells assessed as protein stabilization after 24 hrs by fluorescence assay. The class given is cell-based. In short, it runs like this: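 Stable HEK293 lines were grown to 70% confluency in phenol red-free medium in 12-well plates and exposed to vehicle or compound for 24 h. Supernatant GFP fluorescence was read and normalized to BCA total protein, n = 3.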

For the compound `CC(C)CCC[C@](C)(O)[C@H]1CC[C@H]2[C@@H]3CC=C4C[C@@H](O)CC[C@]4(C)[C@H]3CC[C@@]21C`, the outcome in data set [1] was inactive.

As for `CC(C)CC[C@H](O)[C@@H](C)[C@H]1CC[C@H]2[C@@H]3CC=C4C[C@@H](O)CC[C@]4(C)[C@H]3CC[C@]12C`, the result in data set [1] was inactive. Further, the result in data set [2] was Active.

`CC(C)CCC[C@@H](C)[C@H]1CC[C@H]2[C@@H]3CC(=O)[C@H]4C[C@@H](O)CC[C@]4(C)[C@H]3CC[C@]12C` [5alpha-CHOLESTAN-3beta-OL-6-ONE]: the EC50 in data set [3] (read-out: EC50) was determined as 2800 nM.

In the case of `CC(C)CCC[C@@H](C)[C@H]1CC[C@H]2[C@@H]3C[C@@H](O)[C@H]4C[C@@H](O)CC[C@]4(C)[C@H]3CC[C@]12C`, in data set [3] (read-out: EC50), the EC50 is 9700 nM.

In the case of `CCCN(CCC)C(=O)O[C@H]1CC[C@@]2(C)C(=CC[C@H]3[C@@H]4CC[C@H]([C@H](C)CCC(=O)N(C)C)[C@@]4(C)CC[C@@H]32)C1`, the EC50 in data set [4] was 8 µM; in data set [3] (read-out: EC50), 3000 nM.

Take `CC(C)CCC[C@@H](C)[C@H]1CC[C@H]2[C@@H]3CC=C4C[C@@H](O)CC[C@]4(C)[C@H]3CC[C@]12C`: the outcome in data set [1] was inactive.

For `C[C@H](CCC(=O)N(C)C)[C@H]1CC[C@H]2[C@@H]3CC=C4C[C@@H](OC(N)=O)CC[C@]4(C)[C@H]3CC[C@]12C`, the EC50 in data set [4] was more than 10 µM; in data set [3] (read-out: EC50) it was 8500 nM.

On to `CC(C)CCC[C@@H](C)[C@H]1CC[C@H]2[C@@H]3C[C@@H](O)[C@H]4C[C@@H](OC(=O)N(CCO)CCO)CC[C@]4(C)[C@H]3CC[C@]12C`, for which, in data set [3] (read-out: EC50), the EC50 worked out at 2000 nM.

`CCCCN(CCCC)C(=O)CC[C@@H](C)[C@H]1CC[C@H]2[C@@H]3CC=C4C[C@@H](O)CC[C@]4(C)[C@H]3CC[C@]12C`: the EC50 in data set [3] (read-out: EC50) was more than 3000 nM.

Consider `CC(C)CCC[C@@H](C)[C@H]1CC[C@H]2[C@@H]3CC(=O)[C@H]4C[C@@H](OC(=O)N(CCO)CCO)CC[C@]4(C)[C@H]3CC[C@]12C`, for which the EC50 in data set [3] (read-out: EC50) turned out to be 3800 nM.

`C[C@]12CC[C@H](O)CC1=CC[C@@H]1[C@@H]2CC[C@]2(C)C(=O)CC[C@@H]12`: the outcome in data set [1] was inactive.

For `CC(C)CCC[C@@H](C)[C@H]1CC[C@H]2[C@@H]3C[C@H](O)[C@H]4C[C@@H](O)CC[C@]4(C)[C@H]3CC[C@]12C`, the EC50 in data set [3] (read-out: EC50) turned out to be 8500 nM.

As to `C[C@H](CCC(=O)N(C)C)[C@H]1CC[C@H]2[C@@H]3CC=C4C[C@@H](OC(=O)N5CCN(C)CC5)CC[C@]4(C)[C@H]3CC[C@]12C`, the results for the EC50 in data set [4] and in data set [3] (read-out: EC50) were more than 10 µM and 2900 nM, respectively.

As for `CCCN(CCC)C(=O)CC[C@@H](C)[C@H]1CC[C@H]2[C@@H]3CC=C4C[C@@H](O)CC[C@]4(C)[C@H]3CC[C@]12C`, in data set [5], the Activity result is “Toxic”.

As to `C[C@H](CCC(=O)O)[C@H]1CC[C@H]2[C@@H]3CC=C4C[C@@H](O)CC[C@]4(C)[C@H]3CC[C@]12C`, in data set [3] (read-out: EC50), the EC50 was more than 10000 nM.

As for `CC(C)CCC[C@@H](C)[C@H]1CC[C@H]2[C@@H]3C(=O)C=C4C[C@@H](OC(=O)N(CCO)CCO)CC[C@]4(C)[C@H]3CC[C@]12C`, the EC50 in data set [3] (read-out: EC50) was determined as 3800 nM.

Regarding `CC(C)CC[C@@H](O)[C@@H](C)[C@H]1CC[C@H]2[C@@H]3CC=C4C[C@@H](O)CC[C@]4(C)[C@H]3CC[C@]12C`, in data set [1], the result was inactive.

Consider `C[C@H](CCC(C)(C)O)[C@H]1CC[C@H]2[C@@H]3CC=C4C[C@@H](O)CC[C@]4(C)[C@H]3CC[C@]12C`, for which, in data set [3] (read-out: EC50), the EC50 is more than 10000 nM.

Turning to `CC(C)CCC[C@@H](C)[C@H]1CC[C@H]2[C@@H]3[C@@H](O)C=C4C[C@@H](OC(=O)N(CCO)CCO)CC[C@]4(C)[C@H]3CC[C@]12C`, the EC50 in data set [3] (read-out: EC50) worked out at 2000 nM.

Consider `C[C@H](CCC(N)=O)[C@H]1CC[C@H]2[C@@H]3CC=C4C[C@@H](O)CC[C@]4(C)[C@H]3CC[C@]12C`, for which the EC50 in data set [3] (read-out: EC50) was more than 10000 nM.

As to `CC(C)CCC[C@@H](C)[C@H]1CC[C@H]2[C@@H]3C[C@@H](O)[C@@]4(O)C[C@@H](OC(=O)N(CCO)CCO)CC[C@]4(C)[C@H]3CC[C@]12C`, in data set [3] (read-out: EC50), the EC50 is 8100 nM.

`C[C@H](CCCO)[C@H]1CC[C@H]2[C@@H]3CC=C4C[C@@H](O)CC[C@]4(C)[C@H]3CC[C@]12C`: the EC50 entry in data set [3] is given as “Not Active”.

As to `C[C@H](CCC(=O)N(C)C)[C@H]1CC[C@H]2[C@@H]3CC=C4C[C@@H](OC(=O)N5CCOCC5)CC[C@]4(C)[C@H]3CC[C@]12C`, the EC50 in data set [4] worked out at 6.2 µM; in data set [3] (read-out: EC50) it was 2300 nM.

`CC(C)CCC[C@@H](C)[C@H]1CC[C@H]2[C@@H]3C[C@H](O)[C@H]4C[C@@H](OC(=O)N(CCO)CCO)CC[C@]4(C)[C@H]3CC[C@]12C`: in data set [3] (read-out: EC50), the EC50 came to 1100 nM.

Take `CNC(=O)CC[C@@H](C)[C@H]1CC[C@H]2[C@@H]3CC=C4C[C@@H](O)CC[C@]4(C)[C@H]3CC[C@]12C`: in data set [3] (read-out: EC50), the EC50 was more than 10000 nM.

In the case of `C[C@H](CCC(=O)N(C)C)[C@H]1CC[C@H]2[C@@H]3CC=C4C[C@@H](OC(=O)N(C)C)CC[C@]4(C)[C@H]3CC[C@]12C`, the results for the EC50 in data set [4] and in data set [3] (read-out: EC50) were 4.7 µM and 1100 nM, respectively.

Turning to `CC(C)CCC[C@@H](C)[C@H]1CC[C@H]2[C@@H]3[C@@H](O)C=C4C[C@@H](O)CC[C@]4(C)[C@H]3CC[C@]12C`, the EC50 in data set [3] (read-out: EC50) came out at 10000 nM.

For `CCN(CC)C(=O)O[C@H]1CC[C@@]2(C)C(=CC[C@H]3[C@@H]4CC[C@H]([C@H](C)CCC(=O)N(C)C)[C@@]4(C)CC[C@@H]32)C1`, the EC50 in data set [4] was 4.2 µM; in data set [3] (read-out: EC50), 1800 nM.

As for `C[C@H](CCCC(C)(C)O)[C@H]1CC[C@H]2[C@@H]3CC=C4C[C@@H](O)CC[C@]4(C)[C@H]3CC[C@]12C`, in data set [2], the result was Active. The EC50 in data set [3] (read-out: EC50) turned out to be 2300 nM.

With `CC(C)CCC[C@@H](C)[C@H]1CC[C@H]2[C@@H]3C(=O)C=C4C[C@@H](O)CC[C@]4(C)[C@H]3CC[C@]12C` [7-OXOCHOLESTEROL], in data set [3] (read-out: EC50), the EC50 amounted to 9700 nM.

Consider `CC(C)CCC[C@@H](C)[C@H]1CC[C@H]2[C@@H]3CC=C4C[C@@H](OC(=O)N(CCO)CCO)CC[C@]4(C)[C@H]3CC[C@]12C`, for which, in data set [3], the EC50 result is given as “Not Active”.

For `CC(C)CCC[C@@H](C)[C@H]1CC[C@H]2[C@@H]3CC=C4C[C@@H](O)CC[C@]4(CO)[C@H]3CC[C@]12C`, the outcome in data set [1] and in data set [6] was inactive.

With `C[C@H](CCC(=O)N(C)C)[C@H]1CC[C@H]2[C@@H]3CC=C4C[C@@H](O)CC[C@]4(C)[C@H]3CC[C@]12C`, in data set [3] (read-out: EC50), the EC50 was 800 nM.

These data come from ChEMBL document CHEMBL2417499, “Structure-activity relationship studies of Niemann-Pick type C1-like 1 (NPC1L1) ligands identified by screening assay monitoring pharmacological chaperone effect” (Bioorg Med Chem, 2013).
